The source of these data is ChEMBL document CHEMBL1145853, “Design, synthesis, and biological evaluation of cytotoxic 11-alkenylindenoisoquinoline topoisomerase I inhibitors and indenoisoquinoline-camptothecin hybrids” (2003).

One test has as its system Cancer cell lines. Put plainly: Mean graph midpoint for growth inhibition of all human cancer cell lines. The format is functional.
The next test has as its system SN12C. In words: Cytotoxic concentration against human renal SN12C cell line growth inhibition. It is filed as functional.
In a further test the test system is MDA-MB-435. In words: Cytotoxic concentration against human breast MDA-MB-435 cell line growth inhibition. It is filed as functional.
The test system of the next test is OVCAR-3. In words: Cytotoxic concentration against human ovarian OVCAR-3 cell line growth inhibition. The format is functional.
For the next test, the system named is UACC-62. In words: Cytotoxic concentration against human melanoma UACC-62 cell line growth inhibition. The format is functional.
In test [1] the target is T1, DNA topoisomerase 1 (Homo sapiens) (UniProt P11387).
T1 sequence (whole entry): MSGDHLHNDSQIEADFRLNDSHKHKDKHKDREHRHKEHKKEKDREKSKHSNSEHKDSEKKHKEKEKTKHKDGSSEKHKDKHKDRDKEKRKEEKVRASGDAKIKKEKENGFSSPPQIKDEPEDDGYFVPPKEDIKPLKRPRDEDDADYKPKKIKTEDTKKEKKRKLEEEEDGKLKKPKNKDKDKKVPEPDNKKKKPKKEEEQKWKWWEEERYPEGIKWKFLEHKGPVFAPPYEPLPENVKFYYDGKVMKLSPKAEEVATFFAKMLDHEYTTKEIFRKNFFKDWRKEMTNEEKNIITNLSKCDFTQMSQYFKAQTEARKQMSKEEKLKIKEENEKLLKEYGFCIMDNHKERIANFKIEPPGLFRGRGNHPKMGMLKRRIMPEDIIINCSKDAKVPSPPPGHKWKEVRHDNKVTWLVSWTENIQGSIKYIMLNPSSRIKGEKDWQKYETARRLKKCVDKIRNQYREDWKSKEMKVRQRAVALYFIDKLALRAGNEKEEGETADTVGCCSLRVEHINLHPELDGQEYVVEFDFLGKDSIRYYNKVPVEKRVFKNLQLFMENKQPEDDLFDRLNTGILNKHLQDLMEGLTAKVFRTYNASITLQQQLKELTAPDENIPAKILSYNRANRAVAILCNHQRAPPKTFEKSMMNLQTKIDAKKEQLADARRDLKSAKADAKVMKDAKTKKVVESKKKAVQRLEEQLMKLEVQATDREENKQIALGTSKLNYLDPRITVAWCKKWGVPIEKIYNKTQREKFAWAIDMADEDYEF
Put plainly: Activity to produce DNA topoisomerase I-mediated DNA cleavage at concentration up to 10 uM; +, indicates weak activity. A digest of the protocol: (§1)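 Human recombinant top1, purified from baculovirus, was incubated for 30 min at 22 °C with the drug at up to 10 μM. The substrate was a 161 bp PvuII/HindIII fragment of pBluescript SK(-), 3'-end-labeled at the HindIII site by Klenow fill-in with [α-32P]dGTP, about 50 000 dpm per reaction. Reactions were stopped with SDS (0.5% final) and run on denaturing 16% polyacrylamide/7 M urea gels. Cleavage was scored semiquantitatively.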

Another test has as its system DU-145. Put plainly: Cytotoxic concentration against human prostate DU-145 cell line growth inhibition. It is filed as functional.
A further test concerns HOP-62. In words: Cytotoxic concentration against human lung HOP-62 cell line growth inhibition. It is filed as functional.
A further test relates to SF-539. In words: Cytotoxic concentration against human CNS SF-539 cell line growth inhibition. It is filed as functional.
For a further test, the system named is HCT-116. In words: Cytotoxic concentration against human colon HCT116 cell line growth inhibition. The format is functional.
Test [2] deals with T1, DNA topoisomerase 1 (Homo sapiens). Put plainly: Activity to produce DNA topoisomerase I-mediated DNA cleavage at concentration up to 10 uM. A digest of the protocol:
as §1

Test [3] shares this target. In words: Activity to produce DNA topoisomerase I-mediated DNA cleavage at concentration up to 10 uM; +++, greater activity than the parent compound 2. A digest of the protocol:
as §1

On to `COc1cc2c3c(n(C)c(=O)c2cc1OC)-c1cc2c(cc1/C3=C/CCCCCBr)OCO2`, for which the MGM with Cancer cell lines was 7.8 µM.

Take `COc1cc2c3c(n(C)c(=O)c2cc1OC)-c1cc2c(cc1/C3=C\CCCCBr)OCO2`: the GI50 with SN12C, in the test on MDA-MB-435, with OVCAR-3 and with UACC-62 was above 100 µM each time.

Take `COc1cc2c3c(n(C)c(=O)c2cc1OC)-c1cc2c(cc1/C3=C\CCCCl)OCO2`: the GI50 in the test with SN12C and in the test on MDA-MB-435 was above 100 µM each time. In addition, in [1], the Activity entry is “Weak activity”.

As to `O=c1c2ccccc2cc2n1Cc1cc3ccccc3nc1-2` [ROSETTACIN], the GI50 (usually the concentration that inhibits growth by half) is above 100 µM in the test on SN12C; 41.8 µM in the test on MDA-MB-435; above 100 µM with DU-145; 68.2 µM with HOP-62; 39.8 µM with OVCAR-3; 66.7 µM in the test on SF-539. The values for the concentration for 50% growth inhibition (GI50) with HCT-116 and with UACC-62 were 32.7 µM and 97.2 µM, respectively.

For `COc1cc2c3c(n(C)c(=O)c2cc1OC)-c1cc2c(cc1C3=O)OCO2`, the GI50 was 68 µM in the test on SN12C; 96 µM with MDA-MB-435; 37 µM in the test on DU-145; 1.3 µM with HOP-62; 41 µM with SF-539; 35 µM in the test with HCT-116. In the test with UACC-62, this compound registered a GI50 of 4.2 µM. The compound further displayed an MGM in the test on Cancer cell lines of 20 µM.

Turning to `COc1cc2c3c(n(C)c(=O)c2cc1OC)-c1cc2c(cc1/C3=C\CCCBr)OCO2`, the GI50 is above 100 µM with SN12C; above 100 µM with MDA-MB-435; 67.8 µM in the test on DU-145; 19.4 µM with HOP-62; 58.1 µM in the test with OVCAR-3; 30 µM in the test on SF-539. The GI50 was determined as 37.8 µM in the test on HCT-116 and 11.4 µM in the test on UACC-62. The Activity in test [2] amounted to 0.

`COc1cc2c3c(n(C)c(=O)c2cc1OC)-c1cc2c(cc1/C3=C/CCCI)OCO2`: the GI50 in the test with SN12C worked out at 8.8 µM; in the test on MDA-MB-435 it was 5.2 µM; in the test with DU-145, 28.7 µM; with HOP-62, 27.6 µM; in the test on OVCAR-3 it was 22.8 µM; with SF-539, 4.3 µM. In addition, the values for the GI50 in the test on HCT-116 and in the test on UACC-62 were 0.56 µM and 3.5 µM, respectively. This compound returned an Activity in test [2] of 0.

In the case of `COc1cc2cc3n(c(=O)c2cc1OC)Cc1cc2ccccc2nc1-3` [DIMETHOXYAROMATHECIN], the GI50 with SN12C, with MDA-MB-435, in the test on DU-145, in the test with HOP-62, in the test on OVCAR-3 and in the test with SF-539 was above 100 µM each time. For the same compound, the GI50 in the test on HCT-116 is 57.3 µM; in the test with UACC-62 it was above 100 µM. In [1], the Activity entry is reported as “indicates weak activity”.

In the case of `COc1cc2c3c(n(C)c(=O)c2cc1OC)-c1cc2c(cc1/C3=C/CCN)OCO2`, the GI50 in the test on SN12C turned out to be 0.58 µM; in the test on MDA-MB-435, 1.8 µM; in the test with DU-145, 0.37 µM; with HOP-62, 0.071 µM; with OVCAR-3, 0.56 µM; in the test on SF-539 it was 0.42 µM. In addition, the concentration for 50% growth inhibition (GI50) with HCT-116 was 0.028 µM; with UACC-62 it was 0.2 µM. Besides, the MGM in the test on Cancer cell lines was found to be 0.34 µM. Also, the Activity result in [3] was “greater activity than compound 2”.
